Measured values from ChEMBL document CHEMBL5058577, “EUbOPEN Chemogenomics Library 2 (Multiplex)” (2022).

Test system: HEK-293T
Experiment: Multiplex assay against HEK293T
Assay type: toxicity, cell-based
Details: human
Method in brief: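 Imaging took place on a CQ1 microscope at 37°C and 5% CO2 once compound had been added to live cells stained at seeding with Hoechst33342, BioTracker Green Microtubule Cytoskeleton Dye, MitoTracker Red and Annexin V Alexa Fluor 680. CellPathfinder machine-learning gating classed cells as Hoechst high-intensity objects or normal cells, classed normal cells as having healthy, pyknosed or fragmented nuclei, and classed pyknosed cells as mitotic or apoptotic. Tubulin, mitochondrial-mass and membrane-permeability phenotypes are per cents of the healthy-nucleus cells.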

[1] = 12 h, 1 µM, compound concentration 1 uM, replicate 1
[2] = 12 h, 1 µM, compound concentration 1 uM, replicate 2
[3] = 12 h, 10 µM, compound concentration 10 uM, replicate 1
[4] = 12 h, 10 µM, compound concentration 10 uM, replicate 2
[5] = 24 h, 1 µM, compound concentration 1 uM, replicate 1
[6] = 24 h, 1 µM, compound concentration 1 uM, replicate 2
[7] = 24 h, 10 µM, compound concentration 10 uM, replicate 1
[8] = 24 h, 10 µM, compound concentration 10 uM, replicate 2
[9] = 48 h, 1 µM, compound concentration 1 uM, replicate 1
[10] = 48 h, 1 µM, compound concentration 1 uM, replicate 2
[11] = 48 h, 10 µM, compound concentration 10 uM, replicate 1
[12] = 48 h, 10 µM, compound concentration 10 uM, replicate 2

Structure (SMILES): COc1c(C)cc(NC(=O)c2nn(Cc3ccc(F)cc3)c3c2CN(C(=O)c2ccc[nH]2)C[C@]3(C)C(N)=O)cc1C
- Population Apoptotic (%) [1]: 42%
- Population Fragmented Nuclei (%) [1]: 6%
- Population Healthy Nuclei (%) [1]: 79%
- Population Hoechst High Intensity Objects (%) [1]: 7%
- Population Membrane Permeable-Phenotype (%) [1]: 0%
- Population Mitochondria Different-Phenotype (%) [1]: 51%
- Population Mitotic Cells (%) [1]: 57%
- Population Normal (%) [1]: 92%
- Population Pyknosed Nuclei (%) [1]: 13%
- Population Tubulin-Different-Phenotype (%) [1]: 36%
- Total Cell Count [1]: 426
- Population Apoptotic (%) [2]: 38%
- Population Fragmented Nuclei (%) [2]: 7%
- Population Healthy Nuclei (%) [2]: 75%
- Population Hoechst High Intensity Objects (%) [2]: 5%
- Population Mitochondria Different-Phenotype (%) [2]: 58%
- Population Mitotic Cells (%) [2]: 61%
- Population Normal (%) [2]: 94%
- Population Pyknosed Nuclei (%) [2]: 17%
- Population Tubulin-Different-Phenotype (%) [2]: 29%
- Total Cell Count [2]: 304
- Population Apoptotic (%) [3]: 67%
- Population Fragmented Nuclei (%) [3]: 4%
- Population Healthy Nuclei (%) [3]: 77%
- Population Hoechst High Intensity Objects (%) [3]: 13%
- Population Membrane Permeable-Phenotype (%) [3]: 0%
- Population Mitochondria Different-Phenotype (%) [3]: 90%
- Population Mitotic Cells (%) [3]: 32%
- Population Normal (%) [3]: 86%
- Population Pyknosed Nuclei (%) [3]: 17%
- Population Tubulin-Different-Phenotype (%) [3]: 62%
- Total Cell Count [3]: 383
- Population Apoptotic (%) [4]: 59%
- Population Fragmented Nuclei (%) [4]: 6%
- Population Healthy Nuclei (%) [4]: 71%
- Population Mitochondria Different-Phenotype (%) [4]: 95%
- Population Mitotic Cells (%) [4]: 40%
- Population Pyknosed Nuclei (%) [4]: 21%
- Population Tubulin-Different-Phenotype (%) [4]: 63%
- Total Cell Count [4]: 285
- Population Apoptotic (%) [5]: 21%
- Population Fragmented Nuclei (%) [5]: 7%
- Population Healthy Nuclei (%) [5]: 80%
- Population Hoechst High Intensity Objects (%) [5]: 4%
- Population Membrane Permeable-Phenotype (%) [5]: 0%
- Population Mitochondria Different-Phenotype (%) [5]: 30%
- Population Mitotic Cells (%) [5]: 78%
- Population Normal (%) [5]: 95%
- Population Pyknosed Nuclei (%) [5]: 12%
- Population Tubulin-Different-Phenotype (%) [5]: 24%
- Total Cell Count [5]: 574
- Population Apoptotic (%) [6]: 51%
- Population Fragmented Nuclei (%) [6]: 5%
- Population Healthy Nuclei (%) [6]: 86%
- Population Mitochondria Different-Phenotype (%) [6]: 43%
- Population Mitotic Cells (%) [6]: 48%
- Population Pyknosed Nuclei (%) [6]: 7%
- Population Tubulin-Different-Phenotype (%) [6]: 16%
- Total Cell Count [6]: 422
- Population Apoptotic (%) [7]: 53%
- Population Fragmented Nuclei (%) [7]: 6%
- Population Healthy Nuclei (%) [7]: 73%
- Population Hoechst High Intensity Objects (%) [7]: 11%
- Population Membrane Permeable-Phenotype (%) [7]: 0%
- Population Mitochondria Different-Phenotype (%) [7]: 91%
- Population Mitotic Cells (%) [7]: 46%
- Population Normal (%) [7]: 88%
- Population Pyknosed Nuclei (%) [7]: 19%
- Population Tubulin-Different-Phenotype (%) [7]: 61%
- Total Cell Count [7]: 403
- Population Apoptotic (%) [8]: 67%
- Population Fragmented Nuclei (%) [8]: 5%
- Population Healthy Nuclei (%) [8]: 74%
- Population Hoechst High Intensity Objects (%) [8]: 15%
- Population Mitochondria Different-Phenotype (%) [8]: 92%
- Population Mitotic Cells (%) [8]: 32%
- Population Normal (%) [8]: 84%
- Population Tubulin-Different-Phenotype (%) [8]: 56%
- Total Cell Count [8]: 313
- Population Apoptotic (%) [9]: 21%
- Population Fragmented Nuclei (%) [9]: 11%
- Population Healthy Nuclei (%) [9]: 81%
- Population Hoechst High Intensity Objects (%) [9]: 2%
- Population Membrane Permeable-Phenotype (%) [9]: 1%
- Population Mitochondria Different-Phenotype (%) [9]: 25%
- Population Mitotic Cells (%) [9]: 78%
- Population Normal (%) [9]: 97%
- Population Pyknosed Nuclei (%) [9]: 6%
- Population Tubulin-Different-Phenotype (%) [9]: 18%
- Total Cell Count [9]: 920
- Population Apoptotic (%) [10]: 39%
- Population Fragmented Nuclei (%) [10]: 12%
- Population Hoechst High Intensity Objects (%) [10]: 3%
- Population Mitochondria Different-Phenotype (%) [10]: 28%
- Population Mitotic Cells (%) [10]: 60%
- Population Normal (%) [10]: 96%
- Population Tubulin-Different-Phenotype (%) [10]: 9%
- Total Cell Count [10]: 652
- Population Apoptotic (%) [11]: 60%
- Population Fragmented Nuclei (%) [11]: 8%
- Population Healthy Nuclei (%) [11]: 76%
- Population Hoechst High Intensity Objects (%) [11]: 14%
- Population Membrane Permeable-Phenotype (%) [11]: 0%
- Population Mitochondria Different-Phenotype (%) [11]: 93%
- Population Mitotic Cells (%) [11]: 39%
- Population Normal (%) [11]: 85%
- Population Pyknosed Nuclei (%) [11]: 15%
- Population Tubulin-Different-Phenotype (%) [11]: 66%
- Total Cell Count [11]: 467
- Population Apoptotic (%) [12]: 80%
- Population Fragmented Nuclei (%) [12]: 9%
- Population Healthy Nuclei (%) [12]: 81%
- Population Hoechst High Intensity Objects (%) [12]: 10%
- Population Mitochondria Different-Phenotype (%) [12]: 90%
- Population Mitotic Cells (%) [12]: 19%
- Population Normal (%) [12]: 89%
- Population Pyknosed Nuclei (%) [12]: 9%
- Population Tubulin-Different-Phenotype (%) [12]: 59%
- Total Cell Count [12]: 376

Structure (SMILES): CSc1ccccc1N1CCN(CCCCCC(=O)NC2CCCc3ccccc32)CC1.Cl (stereo unspecified)
- Population Apoptotic (%) [1]: 45%
- Population Fragmented Nuclei (%) [1]: 6%
- Population Healthy Nuclei (%) [1]: 74%
- Population Hoechst High Intensity Objects (%) [1]: 8%
- Population Membrane Permeable-Phenotype (%) [1]: 0%
- Population Mitochondria Different-Phenotype (%) [1]: 68%
- Population Mitotic Cells (%) [1]: 54%
- Population Normal (%) [1]: 91%
- Population Pyknosed Nuclei (%) [1]: 18%
- Population Tubulin-Different-Phenotype (%) [1]: 59%
- Total Cell Count [1]: 391
- Population Hoechst High Intensity Objects (%) [2]: 12%
- Population Mitochondria Different-Phenotype (%) [2]: 75%
- Population Normal (%) [2]: 87%
- Population Pyknosed Nuclei (%) [2]: 19%
- Population Tubulin-Different-Phenotype (%) [2]: 43%
- Total Cell Count [2]: 322
- Population Apoptotic (%) [3]: 80%
- Population Fragmented Nuclei (%) [3]: 8%
- Population Healthy Nuclei (%) [3]: 68%
- Population Hoechst High Intensity Objects (%) [3]: 15%
- Population Membrane Permeable-Phenotype (%) [3]: 0%
- Population Mitochondria Different-Phenotype (%) [3]: 97%
- Population Mitotic Cells (%) [3]: 20%
- Population Normal (%) [3]: 84%
- Population Pyknosed Nuclei (%) [3]: 22%
- Population Tubulin-Different-Phenotype (%) [3]: 59%
- Total Cell Count [3]: 316
- Population Apoptotic (%) [4]: 79%
- Population Fragmented Nuclei (%) [4]: 5%
- Population Healthy Nuclei (%) [4]: 74%
- Population Hoechst High Intensity Objects (%) [4]: 16%
- Population Normal (%) [4]: 83%
- Population Pyknosed Nuclei (%) [4]: 19%
- Population Tubulin-Different-Phenotype (%) [4]: 65%
- Total Cell Count [4]: 304
- Population Apoptotic (%) [5]: 36%
- Population Fragmented Nuclei (%) [5]: 8%
- Population Healthy Nuclei (%) [5]: 79%
- Population Hoechst High Intensity Objects (%) [5]: 4%
- Population Membrane Permeable-Phenotype (%) [5]: 0%
- Population Mitochondria Different-Phenotype (%) [5]: 50%
- Population Mitotic Cells (%) [5]: 63%
- Population Normal (%) [5]: 95%
- Population Pyknosed Nuclei (%) [5]: 11%
- Population Tubulin-Different-Phenotype (%) [5]: 41%
- Total Cell Count [5]: 508
- Population Apoptotic (%) [6]: 41%
- Population Healthy Nuclei (%) [6]: 75%
- Population Hoechst High Intensity Objects (%) [6]: 7%
- Population Mitochondria Different-Phenotype (%) [6]: 70%
- Population Mitotic Cells (%) [6]: 58%
- Population Normal (%) [6]: 92%
- Population Pyknosed Nuclei (%) [6]: 16%
- Population Tubulin-Different-Phenotype (%) [6]: 44%
- Total Cell Count [6]: 356
- Population Apoptotic (%) [7]: 75%
- Population Fragmented Nuclei (%) [7]: 5%
- Population Healthy Nuclei (%) [7]: 70%
- Population Hoechst High Intensity Objects (%) [7]: 21%
- Population Membrane Permeable-Phenotype (%) [7]: 0%
- Population Mitochondria Different-Phenotype (%) [7]: 98%
- Population Mitotic Cells (%) [7]: 24%
- Population Normal (%) [7]: 78%
- Population Pyknosed Nuclei (%) [7]: 23%
- Population Tubulin-Different-Phenotype (%) [7]: 53%
- Total Cell Count [7]: 303
- Population Apoptotic (%) [8]: 69%
- Population Fragmented Nuclei (%) [8]: 7%
- Population Healthy Nuclei (%) [8]: 73%
- Population Hoechst High Intensity Objects (%) [8]: 20%
- Population Mitochondria Different-Phenotype (%) [8]: 97%
- Population Mitotic Cells (%) [8]: 30%
- Population Normal (%) [8]: 79%
- Population Pyknosed Nuclei (%) [8]: 18%
- Population Tubulin-Different-Phenotype (%) [8]: 48%
- Total Cell Count [8]: 315
- Population Apoptotic (%) [9]: 32%
- Population Fragmented Nuclei (%) [9]: 10%
- Population Healthy Nuclei (%) [9]: 78%
- Population Hoechst High Intensity Objects (%) [9]: 4%
- Population Membrane Permeable-Phenotype (%) [9]: 0%
- Population Mitochondria Different-Phenotype (%) [9]: 39%
- Population Mitotic Cells (%) [9]: 67%
- Population Normal (%) [9]: 95%
- Population Pyknosed Nuclei (%) [9]: 10%
- Population Tubulin-Different-Phenotype (%) [9]: 27%
- Total Cell Count [9]: 747
- Population Apoptotic (%) [10]: 45%
- Population Healthy Nuclei (%) [10]: 76%
- Population Hoechst High Intensity Objects (%) [10]: 6%
- Population Mitochondria Different-Phenotype (%) [10]: 59%
- Population Mitotic Cells (%) [10]: 54%
- Population Normal (%) [10]: 93%
- Population Pyknosed Nuclei (%) [10]: 13%
- Population Tubulin-Different-Phenotype (%) [10]: 31%
- Total Cell Count [10]: 471
- Population Apoptotic (%) [11]: 76%
- Population Fragmented Nuclei (%) [11]: 11%
- Population Healthy Nuclei (%) [11]: 73%
- Population Hoechst High Intensity Objects (%) [11]: 28%
- Population Membrane Permeable-Phenotype (%) [11]: 0%
- Population Mitochondria Different-Phenotype (%) [11]: 97%
- Population Mitotic Cells (%) [11]: 23%
- Population Normal (%) [11]: 71%
- Population Pyknosed Nuclei (%) [11]: 14%
- Population Tubulin-Different-Phenotype (%) [11]: 67%
- Total Cell Count [11]: 365
- Population Apoptotic (%) [12]: 56%
- Population Fragmented Nuclei (%) [12]: 13%
- Population Hoechst High Intensity Objects (%) [12]: 18%
- Population Mitochondria Different-Phenotype (%) [12]: 93%
- Population Mitotic Cells (%) [12]: 43%
- Population Normal (%) [12]: 81%
- Population Pyknosed Nuclei (%) [12]: 13%
- Population Tubulin-Different-Phenotype (%) [12]: 56%
- Total Cell Count [12]: 385
